Reference: ChEMBL document CHEMBL4428030, “Design and Synthesis of Structure-Simplified Derivatives of Gonytolide for the Promotion of Innate Immune Responses” (J Nat Prod, 2016)
Active and inactive are the calls of the source. No cut-off for these calls is given here.

How the values were obtained:
Drosophila [1] = assay: Stimulation of innate immune response in Drosophila third-instar larvae assessed as DAP-type peptidoglycans-mediated Dpt-LacZ activation at 1 to 10 ug/ml after 12 hrs by beta-galactosidase reporter gene assay; assay type: functional, organism-based
Method in brief: (§1)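 Opened third-instar Dpt-lacZ larvae cultured whole in Schneider's medium with 20% FBS and 1% antibiotics/antimycotics, 25 °C, six larvae per condition as replicates. Compound added from DMSO together with 100 ng/mL E. coli peptidoglycan for 12 h. Each larva sonicated in phosphate buffer (60 mM Na2HPO4, 40 mM NaH2PO4, 10 mM KCl, 1 mM MgCl2) and spun 10000g, 4 °C, 10 min. Supernatant β-galactosidase normalized to total protein.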

Drosophila [2] = assay: Stimulation of innate immune response in Drosophila third-instar larvae assessed as DAP-type peptidoglycans-mediated Dpt-LacZ activation at 10 ug/ml after 12 hrs by beta-galactosidase reporter gene assay relative to control; assay type: functional; method in brief: as §1
HUVEC = assay: Stimulation of innate immune response in HUVEC assessed as increase in TNFalpha-stimulated IL-8 production at 10 ug/ml preincubated for 3 hrs followed by TNFalpha stimulation measured after 12 hrs by ELISA; assay type: functional, cell-based; conditions: Homo sapiens
Method in brief: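 HUVECs grown in EGM-2 at 37 °C, 5% CO2. Cells preincubated ±compound for 3 h, then given 11 μL of 10 ng/mL hTNF-α (stock added to 100 μL well). Supernatants collected after a further 12 h for ELISA.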

[3] = Cytotoxicity against Drosophila melanogaster S2 cells assessed as reduction in cell viability at 10 ug/ml by WST8 assay; assay type: cell-based
Method in brief: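 S2 cells kept at 25 °C in Schneider's medium with 10% FBS and 1% antibiotics/antimycotics. Viability read by colorimetric WST-8 conversion.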

Drosophila [4] = assay: Stimulation of innate immune response in Drosophila third-instar larvae assessed as DAP-type peptidoglycans-mediated Dpt-LacZ activation at 10 ug/ml after 12 hrs by beta-galactosidase reporter gene assay; assay type: functional, organism-based; method in brief: as §1

SMILES | Activity (Drosophila [1]) | fold change (FC) (Drosophila [2]) | Activity (HUVEC) | Activity [3] | Activity (Drosophila [4])
COc1cc(C)c(-c2c(C)cc(OC)c3c(=O)cc(CCCCO)oc23)c2oc(CCCCO)cc(=O)c12 | inactive |  |  |  | 
COC(=O)[C@]1([C@@H]2CCC(=O)O2)CC(=O)c2c(O)cc(C)c(-c3c(C)cc(O)c4c3O[C@@](C(=O)OC)([C@@H]3CCC(=O)O3)CC4=O)c2O1 | Dose-dependent effect | >3 | Active |  | 
COc1ccc(-c2cc(=O)c3c(OC)cc(C)c(-c4c(C)cc(OC)c5c(=O)cc(-c6ccc(OC)cc6)oc45)c3o2)cc1 |  |  | Active | Non-Toxic | Active
COc1cc(C)c(-c2c(C)cc(OC)c3c(=O)cc(CCCCOC(C)=O)oc23)c2oc(CCCCOC(C)=O)cc(=O)c12 |  |  |  | Non-Toxic | Active
COC(=O)CCCc1cc(=O)c2c(OC)cc(C)c(-c3c(C)cc(OC)c4c(=O)cc(CCCC(=O)OC)oc34)c2o1 |  |  | Active | Non-Toxic | Active
